Only some compounds are listed: those with a hit (about 3.8% of all), similar ones and a draw of the others.
Beta cell apopt – blocks beta cell apoptosis. protection from apoptosis, % (no concentration beside the values). hit rate 0.8% among 300,000. AID 435005. INS-1E cytokine-induced death, ATP luminescence, 48 h; percent of positive-control rescue, neutral wells zero;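 active = Every replicate reaches about 75%, or at least half do and their mean reaches it too, limit read from the data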;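 also: 0% = cytokine-treated negative control wells and 100% = positive control rescue; higher means more ATP so stronger rescue from cytokine killing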
ANO1 block – mouse TMEM16A channel inhibition, primary screen. Q8BHY3. hit rate 1.2% among 310,000. normalized B-score (activity score, 25-100; higher = stronger inhibition) at 10 µM. HEK293 TMEM16A/YFP iodide influx fluorescence, ionomycin;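 active = ratio plate-corrected score three or more library SD toward inhibition, starting fluorescence score within five deviations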;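 also: score derived from kinetic fluorescence span divided by baseline fluorescence per well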
MC4R antag cAMP – human MC4R antagonism in cAMP assay; hit rate 0.48% among 360,000; AID 540295; inhibition, % at 6.5 µM; MC4R-expressing cells, MTII-stimulated cAMP, LANCE TR-FRET;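 active = inhibition above its plate's cutoff, the mean of tested wells on that plate plus 3 SD, cut at about 29% in these data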;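 also: 0% = Melanotan II alone and 100% = Melanotan II plus saturating MCL0020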
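Test system: U2OS cells stably expressing human melanocortin 4 receptor (MC4R); also added: Melanotan II challenge; compound: 6.5 µM single dose; timing: 30-min compound preincubation, 1-h Melanotan II challenge, 1-h detection, room temperature; signal: Eu-cAMP/anti-cAMP TR-FRET, emission 671 nm; repeats: one well per compound, no replicates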
MC4R ag barr – agonists of human melanocortin 4 receptor (MC4R) beta-arrestin. P32245. U2OS MC4R beta-arrestin complementation, luminescence; percent of melanotan II response, DMSO zero. activation, % at 8.9 µM. hit rate 0.98% among 360,000;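 active = activation above a per-plate cutoff, the mean activation of sample wells on that plate plus 3 SD, cut at about 8% in these data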
CSC inhib – blocks cancer stem cells | cancer stem cell-like cells viability, luminescence | inhibition, % at 7.5 µM | hit rate 1.1% among 300,000; in the data active = inhibition above about 75%; tested in HMLE shEcad cells
TMEM16A act – activates or potentiates the mouse TMEM16A chloride channel | B-score at 10 µM | AID 623877 | hit rate 0.3% among 340,000 | HEK293 TMEM16A/YFP-H148Q/I152L, iodide quench fluorescence; active compounds read low | Q8BHY3;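 active = fluorescence-ratio B-score plate-corrected deviation score at least 3 library SD below zero, with starting fluorescence score within 5 deviations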;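 also: channel opened by trigger with iodide after compound preincubation; score built on the fluorescence ratio of max minus min over baseline; more negative score means more quench and so TMEM16A activation or potentiation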
MC4R barr ag – human MC4R beta-arrestin agonism confirmation | hit rate 31% among 2,400 | activation, % at 8.9 µM | U2OS MC4R beta-arrestin recruitment, luminescence; scaled DMSO 0%, Melanotan II 100% | shares compounds with MC4R ag barr;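 active = mean activation across replicates above the hit cutoff set in the earlier primary screen, cut at about 8% in these data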
MOR DOR agonist – counter-screen for MC4R agonists: agonists of mu-delta opioid heterodimer; shares compounds with MC4R ag barr; U2OS PathHunter beta-arrestin, beta-gal luminescence; percent of deltorphin B response, DMSO zero; AID 602194; activation, % at 9.2 µM; hit rate 5.8% among 2,400;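 active = mean activation across replicates exceeds the hit threshold derived in the earlier primary screen, cut at about 18% in these data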;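 also: 100% = deltorphin B at 0.9 µM final and 0% = DMSO alone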
Target sequence (P35372 whole entry, looked up): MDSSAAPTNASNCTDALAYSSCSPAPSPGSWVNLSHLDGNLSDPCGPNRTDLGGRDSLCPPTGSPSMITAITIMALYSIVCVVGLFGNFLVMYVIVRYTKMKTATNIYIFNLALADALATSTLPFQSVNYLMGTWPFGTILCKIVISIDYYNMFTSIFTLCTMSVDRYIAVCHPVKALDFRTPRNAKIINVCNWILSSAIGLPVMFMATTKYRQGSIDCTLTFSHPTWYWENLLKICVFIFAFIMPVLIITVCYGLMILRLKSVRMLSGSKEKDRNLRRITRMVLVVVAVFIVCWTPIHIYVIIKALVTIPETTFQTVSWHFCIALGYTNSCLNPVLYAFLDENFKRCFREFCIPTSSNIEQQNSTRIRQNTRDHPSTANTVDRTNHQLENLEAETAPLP
Target sequence (P41143 whole entry, looked up): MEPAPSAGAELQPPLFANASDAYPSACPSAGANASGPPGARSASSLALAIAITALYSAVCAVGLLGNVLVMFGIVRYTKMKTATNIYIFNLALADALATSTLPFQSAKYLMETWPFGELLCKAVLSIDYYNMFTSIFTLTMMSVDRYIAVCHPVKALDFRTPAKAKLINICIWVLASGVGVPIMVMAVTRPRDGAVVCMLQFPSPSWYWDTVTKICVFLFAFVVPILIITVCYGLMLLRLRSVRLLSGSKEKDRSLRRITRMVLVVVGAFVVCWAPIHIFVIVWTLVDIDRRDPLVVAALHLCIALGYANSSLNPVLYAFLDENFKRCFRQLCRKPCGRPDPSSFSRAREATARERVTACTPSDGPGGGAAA
An asterisk follows results filed as active; i = inactive; / = not tested or not shown; ! = a repeat was not active.

SMILES	Beta cell apopt	ANO1 block	MC4R antag cAMP	MC4R ag barr	CSC inhib	TMEM16A act	MC4R barr ag	MOR DOR agonist
CCOc1ccc(CN2CCC(C(=O)Nc3cccc(-c4ccn[nH]4)c3)CC2)cc1Cl	/	i	-3.4	-0.2	/	i	/	/
COc1ccc(C(=O)NCCC2=CCCCC2)cc1OC1CCN(C(C)C)CC1	7.0	i	4.5	-1.8	7.6	i	/	/
CCOc1ccc2nc(NC(=S)NCc3ccccc3)sc2c1	/	i	-12.1	18.4*	/	i	4.5	1.9
CCOC(=O)c1c(N)c2cc([N+](=O)[O-])ccc2n1C	-2.6	i	-14.6	15.7*	10.0	i	5.3	4.8
CCOC(=O)c1c(C)oc(=O)c(CC)c1O	/	/	-1.9	-1.7	/	/	/	/
COc1cc(C(=S)N2CCOCC2)ccc1OC(=O)c1ccc(Br)cc1	-8.2	i	0.0	-1.0	-6.6	i	/	/
O=C(CSc1ccc(F)cc1)Nc1ccc(C2SCCS2)cc1	-1.6	i	11.3	10.4*	-8.9	i	-0.3	2.2
Cc1cccc(OCc2nnc(SCC(=O)Nc3sc(C)c(C)c3C#N)n2C)c1	-1.2	i	-1.6	16.6*	-8.6	i	1.9	5.8
C=CCNc1ncnc2c1ncn2[C@H]1CN(Cc2ccccc2)C[C@@H](COC(C)=O)O1	/	/	4.8	-0.3	/	/	/	/
Nc1c(-c2cccs2)cnn1-c1nc(-c2ccc(Cl)cc2Cl)cs1	-2.8	i	-0.6	18.8*	18.1	i	21.2*	2.5
CCCCCn1c(SCC(=O)OCC)nc2cc(C(=O)NCc3ccco3)ccc2c1=O	5.8	i	11.6	12.7*	3.5	i	2.4	30.6*
O=C(NCCc1ccccc1)[C@@H]1CC=C[C@@H]2CCN(Cc3ccc(Cl)c(Cl)c3)C(=O)[C@@H]21	99.4*	i	-3.2	12.0*	20.6	i	9.3*	7.6
CCOc1ccc(NC(=S)NC(=O)/C=C/c2ccc(C)cc2)c([N+](=O)[O-])c1	71.0	i	-17.8	38.0*	-2.6	i	16.8*	6.0
O=C1N/C(=N\N=C\c2cccs2)SC1Cc1ccc(Cl)cc1 (centres undefined)	8.4	i	-4.1	15.4*	24.2	i	3.7	4.8
Cc1ccc(N2C(=O)CS/C2=N\C(=S)Nc2ccccc2)cc1	15.4	i	5.1	27.3*	5.3	i	1.6	9.4
O=C(Nc1ccc(F)c(Cl)c1)c1cc(C2CCCN(C(=O)c3cccs3)C2)on1 (centres undefined)	/	/	8.6	-1.2	/	/	/	/
C=CCn1c(COc2cc(C)ccc2C(C)C)nnc1SCC(=O)c1c(N)n(C)c(=O)n(C)c1=O	3.1	i	7.2	9.7*	-10.7	i	2.9	3.7
CC(=O)c1ccc(-c2cnc3c(NC=O)cc(-c4ccc(C(=O)NC5CC5)cc4)cn23)cc1	/	/	17.4	11.3*	/	/	5.0	3.1
O=C(COC(=O)C1CC1)Nc1ccc(Cl)cn1	-2.5	/	4.8	-0.8	/	i	/	/
CCOc1cc(S(=O)(=O)Nc2cc(C)cc(C)c2)ccc1Cl	4.0	i	-2.4	9.6*	-2.5	i	5.7	8.3
C=C(C1=CCN(S(=O)C(C)(C)C)[C@@H]1CCO)c1ccccc1 (some centres undefined)	/	/	6.8	-1.4	/	/	/	/
Cn1c(-c2ccc(Cl)cc2)ccc(C#N)c1=O	-6.6	i	-1.8	10.9*	-31.0	i	0.0	5.3

Screens: PubChem, several laboratories
